Results on ten molecules are retold here after article PMC8992012 (Bioorganic & medicinal chemistry, 2021).

Molecules are shown by their SMILES. pEC50: −log10 of the molar value. “Also recorded” adds a separate entry of the source.

In test [1] the test system is NF-κB. Nature of the test: NF-κB activation using THP1-Blue NF-κB cells. The following applies: for pEC50: read-out: EC50 NF-κB induction in the presence of LPS, with LPS (10 ng/mL), THP1-Blue NF-κB cells, SEAP; for pEC50 / NF-κB activity (in words, SAR text to Table 1): 20h; for NF-κB activity (in words, SAR text to Table 1): compound alone, 5 μM; for NF-κB induction in the presence of LPS (in words, Fig. 6): compared to compound 1. In kind it is cell-based, human. Summed up: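 THP1-Blue NF-κB cells carry a stably integrated NF-κB-inducible SEAP. They were plated at 10^5 cells/well in RPMI with 10% FBS, penicillin, streptomycin and Normocin, then treated for 20 h with 5 μM test compound (0.5% DMSO final), alone or with LPS at 10 ng/mL. Supernatant SEAP was read colorimetrically at 630 nm. Signals were two-point normalized: baseline (vehicle or LPS) 100%, reference hit 200%.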

The subject of the next test is IL-8. Put plainly: IL-8 release in THP-1 cells. In kind it is cell-based, human. The following applies: 5 μM compound; for IL-8 induction with LPS: LPS 1 ng/mL, compared to Veh+LPS; for IL-8 induction, compound alone: without LPS, compared to Veh. Summed up: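 THP-1 cells were exposed overnight to 5 μM test compound or vehicle (0.5% DMSO), with or without LPS at 1 ng/mL. Secreted IL-8 in a portion of the supernatant was quantified by ELISA.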

Test [2] concerns NF-κB. Nature of the test: Confirmatory kinetic screening, cell-based NF-κB FRET assay with LPS. The arrangement: species or system human. The following applies: 12h incubation, 21 HTS actives.

Turning to `Cc1ccc(C)c(-c2csc(NC(=O)c3ccc(S(=O)(=O)N4CCCCC4)cc3)n2)c1` [Compound 1, N-(4-(2,5-dimethylphenyl)thiazol-2-yl)-4-(piperidin-1-ylsulfonyl)benzamide], the pEC50 – broadly, −log10 of the EC50, conventionally taken in molar units – in the test on NF-κB [1] is 5.64. In addition, in the test on IL-8, the “IL-8 induction with LPS” value is “significantly enhanced” and the “IL-8 induction, compound alone” value is “induced IL-8”. In addition, the “NF-κB enhancement activity at 12h in the presence of LPS” value in the test with NF-κB [2] was “most potent”.

Regarding `Cc1ccc(Br)c(-c2csc(NC(=O)c3ccc(S(=O)(=O)N4CCCCC4)cc3)n2)c1` [Compound 12d, N-(4-(2-bromo-5-methylphenyl)thiazol-2-yl)-4-(piperidin-1-ylsulfonyl)benzamide], in the test on NF-κB [1], the “NF-κB activity (in words, SAR text to Table 1)” value (“NF-κB activity” below) is reported as “active; also recorded: most active” and the pEC50 is 5.35. Besides, in the test on IL-8, the “IL-8 induction with LPS” value is on record as “significantly enhanced” and the “IL-8 induction, compound alone” value was “induced IL-8”.

As for `CCCC#Cc1sc(NC(=O)c2ccc(S(=O)(=O)N3CCCCC3)cc2)nc1-c1cc(C)ccc1C` [Compound 18q, N-(4-(2,5-dimethylphenyl)-5-(pent-1-yn-1-yl)thiazol-2-yl)-4-(piperidin-1-ylsulfonyl)benzamide], in the test with NF-κB [1], the “NF-κB activity” value is listed as “very potent; also recorded: most active” and the pEC50 is 5.77. In the test on IL-8, the “IL-8 induction with LPS” value was “significantly enhanced” and the “IL-8 induction, compound alone” value is reported as “induced IL-8”.

For `CCCC1CCN(S(=O)(=O)c2ccc(C(=O)Nc3nc(-c4cc(C)ccc4C)cs3)cc2)CC1` [Compound 54h, N-(4-(2,5-dimethylphenyl)thiazol-2-yl)-4-((4-propylpiperidin-1-yl)sulfonyl)benzamide], in the test with NF-κB [1], the “NF-κB activity” value is “very potent; also recorded: most active” and the pEC50 is 6.05. In addition, in the test on IL-8, the “IL-8 induction with LPS” value is on record as “significantly enhanced” and the “IL-8 induction, compound alone” value is given as “induced IL-8”.

For the molecule `CCCC#Cc1sc(NC(=O)c2ccc(S(=O)(=O)N3CCCCC3)cc2)nc1-c1cc(C)ccc1Br` [Compound 60, N-(4-(2-bromo-5-methylphenyl)-5-(pent-1-yn-1-yl)thiazol-2-yl)-4-(piperidin-1-ylsulfonyl)benzamide], in the test with NF-κB [1], the “NF-κB activity” value is “retained NF-κB activity”.

As for `CCCC#Cc1sc(NC(=O)c2ccc(S(=O)(=O)N3CCC(CCC)CC3)cc2)nc1-c1cc(C)ccc1Br` [Compound 61, N-(4-(2-bromo-5-methylphenyl)-5-(pent-1-yn-1-yl)thiazol-2-yl)-4-((4-propylpiperidin-1-yl)sulfonyl)benzamide], in the test on NF-κB [1], the “NF-κB activity” value is “significant loss of activity”.

For `Cc1ccc(N=[N+]=[N-])cc1-c1csc(NC(=O)c2ccc(S(=O)(=O)N3CCCCC3)cc2)n1` [Compound 63, N-(4-(5-azido-2-methylphenyl)thiazol-2-yl)-4-(piperidin-1-ylsulfonyl)benzamide], in the test with NF-κB [1], the “NF-κB induction in the presence of LPS (in words, Fig. 6)” value (“NF-κB induction in the presence of LPS” below) is recorded as “retained activity”.

In the case of `Cc1ccc(N=[N+]=[N-])c(-c2csc(NC(=O)c3ccc(S(=O)(=O)N4CCCCC4)cc3)n2)c1` [Compound 66, N-(4-(2-azido-5-methylphenyl)thiazol-2-yl)-4-(piperidin-1-ylsulfonyl)benzamide], the “NF-κB induction in the presence of LPS” value with NF-κB [1] was “inactive”.

As to `C#CC1CCN(S(=O)(=O)c2ccc(C(=O)Nc3nc(-c4cc(C)ccc4C)cs3)cc2)CC1` [Compound 68d, N-(4-(2,5-dimethylphenyl)thiazol-2-yl)-4-((4-ethynylpiperidin-1-yl)sulfonyl)benzamide], in the test with NF-κB [1], the “NF-κB induction in the presence of LPS” value is recorded as “modestly active”.

Regarding `C#CC1CCN(S(=O)(=O)c2ccc(C(=O)Nc3nc(-c4cc(N=[N+]=[N-])ccc4C)cs3)cc2)CC1` [Compound 69, N-(4-(5-azido-2-methylphenyl)thiazol-2-yl)-4-((4-ethynylpiperidin-1-yl)sulfonyl)benzamide], in the test with NF-κB [1], the “NF-κB induction in the presence of LPS” value was “perfect overlapping dose-response curve”.
